In ChEMBL document CHEMBL1138519, “Modulating retinoid X receptor with a series of (E)-3-[4-hydroxy-3-(3-alkoxy-5,5,8,8-tetramethyl-5,6,7,8-tetrahydronaphthalen-2-yl)phenyl]acrylic acids and their 4-alkoxy isomers” (J Med Chem, 2009):
Calls of active or inactive are those of the source. The calls are words filed in the database; no cut-off is given here.

Experiments:
[1] = molecular target: T1, Retinoic acid receptor alpha/Retinoid X receptor alpha (Homo sapiens) (UniProt P10276+P19793); test: Activity at RARalpha/RXRalpha ligand binding domain assessed as stabilization of RXR helix H12 by fluorescence anisotropy in presence of up to 10 uM coactivator peptide TIF-NR2; format: protein-complex assay
Procedure, shortened: (§1)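 Heterodimer (0.120 µM, dye on the RXRα C-terminus) with 10 µM ligand. Anisotropy was read at excitation 470 nm and emission 530 nm, with at least three independent measurements.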

[2] = molecular target: T2, Retinoic acid receptor RXR-beta (Homo sapiens) (UniProt P28702); test: Activity at Gal4-tagged human RXRbeta receptor expressed in human HeLa cells assessed as relative transcriptional activity by luciferase reporter assay relative to CD3254; format: cell-based; parameters: concentration or dose not given beside the values
T2 sequence (whole entry): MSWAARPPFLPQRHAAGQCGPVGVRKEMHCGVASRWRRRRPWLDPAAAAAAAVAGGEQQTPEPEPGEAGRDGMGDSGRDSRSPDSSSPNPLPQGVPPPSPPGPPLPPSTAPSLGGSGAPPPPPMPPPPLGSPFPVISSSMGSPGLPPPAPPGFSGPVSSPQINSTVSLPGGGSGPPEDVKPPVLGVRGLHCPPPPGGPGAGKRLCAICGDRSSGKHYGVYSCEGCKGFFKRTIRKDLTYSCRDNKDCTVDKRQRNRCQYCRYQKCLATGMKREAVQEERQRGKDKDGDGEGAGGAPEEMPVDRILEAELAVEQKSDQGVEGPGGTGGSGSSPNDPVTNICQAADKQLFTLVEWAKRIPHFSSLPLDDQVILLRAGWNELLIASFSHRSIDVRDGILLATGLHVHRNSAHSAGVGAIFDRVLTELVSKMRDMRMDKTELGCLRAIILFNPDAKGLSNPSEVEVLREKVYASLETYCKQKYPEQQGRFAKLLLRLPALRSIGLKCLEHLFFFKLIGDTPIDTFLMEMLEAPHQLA
Procedure, shortened: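 HeLa cells stably carrying a Gal4-hRXRβ chimera (RXRβ LBD fused to the GAL4 DBD) and a (Gal4)5-β-globin-luciferase reporter. Cells were grown in DMEM with 5% FCS plus G418, puromycin, hygromycin and gentamycin. They were exposed to increasing compound concentrations for 16 h at 37 °C and 5% CO2, then washed, lysed, and read for luciferase luminescence (RLU).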

[3] = molecular target: T1, Retinoic acid receptor alpha/Retinoid X receptor alpha (Homo sapiens); test: Activity at RARalpha/RXRalpha ligand binding domain assessed as stabilization of RXR helix H12 by fluorescence anisotropy; format: protein-complex assay
Procedure, shortened: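 RARα-RXRα LBD heterodimer, 0.120 µM, carrying a fluorescent dye attached to the RXRα C-terminus. Steady-state anisotropy was read with excitation at 470 nm and emission at 530 nm, with ligand at saturating concentration. At least three independent measurements were made per sample.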

[4] = molecular target: T2, Retinoic acid receptor RXR-beta (Homo sapiens); test: Antagonist activity at Gal4-tagged human RXRbeta receptor expressed in human HeLa cells assessed as inhibition of CD3254-induced transcription at >=10 uM by luciferase reporter assay; format: functional, cell-based
Procedure, shortened: (§2)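 Gal4-hRXRβ/(Gal4)5-β-globin-luciferase HeLa reporter cells, maintained in DMEM with 5% FCS and selection antibiotics. Cells were co-treated for 16 h at 37 °C with 3 nM of the reference RXR agonist and increasing compound concentrations. After lysis, luciferase was read as RLU to measure antagonism of agonist-induced transcription.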

[5] = molecular target: T1, Retinoic acid receptor alpha/Retinoid X receptor alpha (Homo sapiens); test: Activity at RARalpha/RXRalpha ligand binding domain assessed as stabilization of RXR helix H12 by fluorescence anisotropy in presence of 1 uM coactivator peptide TIF-NR2; format: protein-complex assay; procedure, shortened: as §1
[6] = molecular target: T2, Retinoic acid receptor RXR-beta (Homo sapiens); test: Antagonist activity at Gal4-tagged human RXRbeta receptor expressed in human HeLa cells assessed as inhibition of CD3254-induced transcription at 1 uM by luciferase reporter assay; format: functional, cell-based; procedure, shortened: as §2

CCCCOc1cc(-c2cc(/C=C/C(=O)O)ccc2O)cc2c1C(C)(C)CCC2(C)C
Activity [1]: Active | Activity [2]: > 10% | Activity [3]: inactive | Activity [4]: Active

CCCCCCOc1cc2c(cc1-c1cc(/C=C/C(=O)O)ccc1O)C(C)(C)CCC2(C)C
Activity [1]: inactive

Cc1cc2c(cc1-c1cc(/C=C/C(=O)O)ccc1O)C(C)(C)CCC2(C)C
Activity [5]: Active

CCCCCOc1cc(-c2cc(/C=C/C(=O)O)ccc2O)cc2c1C(C)(C)CCC2(C)C
Activity [1]: Active | Activity [2]: > 10% | Activity [3]: inactive | Activity [4]: Active

CCCCCCOc1cc(-c2cc(/C=C/C(=O)O)ccc2O)cc2c1C(C)(C)CCC2(C)C
Activity [1]: Active | Activity [2]: > 10% | Activity [3]: inactive | Activity [4]: Active

COc1cc(-c2cc(/C=C/C(=O)O)ccc2O)cc2c1C(C)(C)CCC2(C)C
Activity [1]: Active | Activity [2]: > 30% | Activity [3]: inactive | Activity [4]: Active

CCCOc1cc(-c2cc(/C=C/C(=O)O)ccc2O)cc2c1C(C)(C)CCC2(C)C
Activity [1]: Active | Activity [2]: > 10% | Activity [3]: inactive | Activity [4]: Active

CCOc1cc(-c2cc(/C=C/C(=O)O)ccc2O)cc2c1C(C)(C)CCC2(C)C
Activity [1]: Active | Activity [2]: > 10% | Activity [3]: inactive | Activity [4]: Active

CCCCCOc1cc2c(cc1-c1cc(/C=C/C(=O)O)ccc1O)C(C)(C)CCC2(C)C
Activity [1]: inactive | Activity [6]: Active | Activity [2]: inactive | Activity [3]: inactive
